These results are taken from ChEMBL document CHEMBL1155584, “Bioactive compounds from Psorothamnus junceus” (J Nat Prod, 2000).

≈ marks a conversion by molar mass, not a printed value.

What all share (format): functional
One experiment deals with A549. The experiment in a line: Cytotoxicity against human A549 cells by MTT assay. A digest of the protocol:
(§1)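 Human tumour lines (A-549 lung carcinoma, MCF-7 breast carcinoma, HT-29 colon adenocarcinoma, SK-MEL-5 melanoma from an axillary node metastasis, Malme-3M melanoma from a lung metastasis) tested with a standard MTT protocol. Adriamycin served as the positive control. Results are reported as GI50.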
(In general: Tetrazolium dyes change colour on reduction, which living cells bring about.)

A further experiment has as its system MCF7. The experiment in a line: Cytotoxicity against human MCF7 cells by MTT assay. A digest of the protocol:
as §1

The subject of a further experiment is HT-29. The experiment in a line: Cytotoxicity against human HT29 cells by MTT assay. A digest of the protocol:
as §1

For a further experiment, the system named is SK-MEL-5. The experiment in a line: Cytotoxicity against human SK-MEL-5 cells by MTT assay. A digest of the protocol:
as §1

Another experiment relates to Malme-3M. The experiment is described as follows: Cytotoxicity against human MALME-3M cells by MTT assay. A digest of the protocol:
as §1

Turning to `COC1=C(C)C(=O)C(C)(C)C(=O)/C1=C1\C=Cc2ccccc2O1` [DALRUBONE], the GI50 (as a rule, the concentration that inhibits growth by half) stood at 0.2 µg/mL (≈ 0.644 µM) in the experiment with A549; 1 µg/mL (≈ 3.22 µM) in the experiment with MCF7; 0.02 µg/mL (≈ 0.0644 µM) in the experiment with HT-29; 0.4 µg/mL (≈ 1.29 µM) in the experiment on SK-MEL-5; 2 µg/mL (≈ 6.44 µM) in the experiment with Malme-3M.
In the same order, the values of `COc1cccc2c1C(=O)c1c(O)c3c(c(O)c1C2=O)C[C@@](O)(C(=O)CO)C[C@@H]3O[C@H]1C[C@H](N)[C@H](O)[C@H](C)O1` [DOXORUBICIN] are 0.04 µg/mL (≈ 0.0736 µM), 0.2 µg/mL (≈ 0.368 µM), 0.06 µg/mL (≈ 0.11 µM), 0.03 µg/mL (≈ 0.0552 µM) and 0.1 µg/mL (≈ 0.184 µM).
In the same order, the values of `CC1(C)C(=O)C(=C2C=Cc3ccccc3O2)C(=O)C(C)(C)C1=O` [EMORYDONE] are 3 µg/mL (≈ 9.67 µM), 3 µg/mL (≈ 9.67 µM), 4 µg/mL (≈ 12.9 µM), 3 µg/mL (≈ 9.67 µM) and 1 µg/mL (≈ 3.22 µM).
In the same order, the values of `CC(=O)C1=c2oc3c(c2Oc2ccccc21)C(=O)C(C)(C)C(=O)C=3C` [PSOROTHAMNONE A] are 40 µg/mL (≈ 119 µM), 60 µg/mL (≈ 178 µM), 50 µg/mL (≈ 149 µM), 20 µg/mL (≈ 59.5 µM) and 60 µg/mL (≈ 178 µM).
With `CC1=c2oc3c(c2C(=O)C(C)(C)C1=O)Oc1ccccc1C=3` [PSOROTHAMNONE B], the GI50 in the experiment with A549 was found to be 30 µg/mL (≈ 102 µM); in the experiment with MCF7, 40 µg/mL (≈ 136 µM); in the experiment with HT-29, 30 µg/mL (≈ 102 µM); with SK-MEL-5, 40 µg/mL (≈ 136 µM); in the experiment with Malme-3M, 40 µg/mL (≈ 136 µM).
